Experimental findings from PubChem BioAssay are described below.

Values without a mark were called inactive. Inconclusive results are not listed. Calls of active or inactive are those of the source.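 How the source made its calls, unless noted: active means viability increase at or above a cutoff of the median across tested compounds plus 3 SD (cut at about 8.5% in these data, passing the limit was not always enough); inconclusive means some gains above the cutoff, reason not given; inactive means the rest.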

Assay [1] in a line: S. cerevisiae growth inhibition in permissive medium (OD615), pilot counter-assay for S. cerevisiae lifespan shortening project, permissive growth control (AID 705;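 active means growth inhibition above 25% in both replicates, a cutoff set 3 SD above the mean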). Conditions: OD615, 24 h, at 10 µM, hits give high values. A digest of the protocol: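 System: Engineered DeaD yeast | Buffer or medium: SC raffinose/galactose permissive medium | Incubation: Cells pre-grown 4 h, then 24 h compound exposure, 30 °C humidified | Measured by: Absorbance (optical density) at 615 nm | Read-out: Reduction in yeast growth (OD615)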

A short description of assay [2]: S. cerevisiae growth inhibition in restrictive medium, OD615, pilot screen, restrictive growth control, yeast lifespan reduction project (AID 706;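 active means growth inhibition above a set limit, 3 SD over mean compound inhibition, in both replicates, cut at about 43% in these data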;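 further: modified DeaD lifespan yeast strain shifted to restrictive glucose medium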). As to conditions: OD615, 48 h, at 10 µM, hits give high values. A digest of the protocol:
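Material: modified S. cerevisiae; Medium: glucose-based CSMM-D restrictive medium; Compound dosing: one concentration, 10 µM final, 0.25% DMSO; Incubation: 48 h compound exposure at 30 °C; Measured by: OD615.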

A short description of assay [3]: doxorubicin toxicity protection in MRP-1 cells – H69AR cells, CellTiter-Glo, duplicate, MRP-1 activator project, pilot screen (AID 807).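 Further: compound pretreatment 18-22 h then 72 h combined with doxorubicin; 0% = doxorubicin alone and 100% = vehicle without doxorubicin.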 Conditions: H69AR viability with doxorubicin, CellTiter-Glo luminescence; at 10 µM; hits give high values. (ATP-based viability assays read luminescence as a measure of living cells.)
The nature of assay [4]: viability of PTEN-null HCT116 cells – cell-based, HCT116 clonal line, CellTiter-Glo, pilot screen (AID 824;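 active means viability at or below 27.92% in each of two runs, the all-compound median minus 4 SD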;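 further: 0% = 20 µM Hyamine control and 100% = vehicle cell control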). As to conditions: HCT116 PTEN-deleted viability, 60 h, at 10 µM, hits give low values.
Assay [5] in a line: RAM pathway blockade in budding yeast – dse1pr::URA3 reporter, 5-FOA selection, pilot screen (AID 869;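 active means inhibition over a set limit, the all-compound mean plus 3 SD, in both replicate runs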;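 further: 0% = DMSO wells with no growth and 100% = 10 µM 1-NA-PP1 with full growth; RAM network block rescues cells from 5-FOA so hits raise OD615 growth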). As to conditions: S. cerevisiae dse1pr::URA3 5-FOA growth, OD615, 2 d; at 10 µM; hits give high values; strain carries analog-sensitive mutant Cbk1 kinase.
Assay [6] is described as follows: RAM signaling pathway blockade in yeast – S. cerevisiae, Pdr1DBD-CYC8 efflux-inhibited sensitized strain, primary screen (AID 1298;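 active means RAM network inhibition above 8.4% in each of two replicates, 3 SD over the compound average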;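 further: 0% = DMSO untreated cells without growth and 100% = 10 µM 1-NA-PP1 full growth; higher means more yeast growth rescued from 5-FOA killing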). Conditions: S. cerevisiae cbk1-as DSE1-URA3 strain, 5-FOA growth OD615, 2 d; at 50 µM; hits give high values.

`COCCNC(=O)NC1(C(F)(F)F)Oc2ccc(Cl)cc2O1` (centres undefined): the results for the growth inhibition in assay [1] and in assay [2] were -0.985% and -0.285%, respectively. In assay [3], the viability increase is -4.63%. In addition, in assay [4], the viability was 41.9%. Also, in assay [5], the inhibition was 0.43%. For the same compound, the RAM network inhibition in assay [6] was 5.07%.
With `Cc1ccc(N(CC(=O)NCc2ccco2)S(=O)(=O)c2ccccc2)cc1`, the values for the growth inhibition in assay [1] and in assay [2] were -10.9% and -7.57%, respectively. Further, the viability increase in assay [3] is -4.6%. The viability in assay [4] was 87.2%. Besides, in assay [5], the inhibition is 1.1%. Besides, in assay [6], the RAM network inhibition was 1.9%.
For `CCN(CC)S(=O)(=O)c1ccc2oc(C(=O)NCc3ccc(F)cc3)c(C)c2c1`, the growth inhibition in assay [1] is -10.9%; in assay [2] it was 12.4%. The viability increase in assay [3] was -6.59%. In assay [4], the viability was 60.6%. Further, the inhibition in assay [5] is 1.37%. Further, the RAM network inhibition in assay [6] is 7.7%.
Turning to `O=C(CCCOc1ccccc1)N1CCCc2ccccc21`, the results for the growth inhibition in assay [1] and in assay [2] were -0.835% and -2.99%, respectively. Also, in assay [3], the viability increase was -2.01%. Moreover, the viability in assay [4] is 92.2%. Moreover, the inhibition in assay [5] is 0.825%. Also, in assay [6], the RAM network inhibition is 2.37%.
For `COc1cc(C2CC(=O)C=C(O)C2)cc(OC)c1OC` (centres undefined), the growth inhibition in assay [1] is -7.01%; in assay [2], -6.56%. Further, in assay [3], the viability increase was 0.41%. In addition, the viability in assay [4] was 99%. Moreover, the inhibition in assay [5] was 0.785%. The RAM network inhibition in assay [6] was 5.78%.
With `CCOc1ccc(-n2c(SCC(=O)Nc3cc(C)on3)nc3c([nH]c4ccccc43)c2=O)cc1`, the values for the growth inhibition in assay [1] and in assay [2] were -16.7% and -15.4%, respectively. In addition, the viability increase in assay [3] is -6.08%. In assay [4], the viability is 55.3%. Also, the inhibition in assay [5] is 0.94%. Moreover, in assay [6], the RAM network inhibition was 5.59%.
With `CCCC(C)NC(=O)c1ccc(F)cc1` (centres undefined), the growth inhibition in assay [1] was -11.8%; in assay [2] it was -7.83%. In addition, the viability increase in assay [3] was -1.81%. Also, the viability in assay [4] is 99.9%. For the same compound, the inhibition in assay [5] is 0.66%. In addition, the RAM network inhibition in assay [6] is 1.8%.
With `CCOC(=O)c1ccc(NC(=O)c2cccc(S(=O)(=O)N3CCOCC3)c2)cc1`, the growth inhibition in assay [1] was -9.14%; in assay [2] it was -4.13%. Moreover, the viability increase in assay [3] was -0.35%. Further, the viability in assay [4] is 57.2%. Also, the inhibition in assay [5] was 2.96%. In assay [6], the RAM network inhibition was 7.23%.
On to `CN1CCN(C(=O)c2c(NC(=O)c3ccco3)sc3c2CCC(C(C)(C)C)C3)CC1` (centres undefined), for which the figures for the growth inhibition in assay [1] and in assay [2] were -11.3% and 1.13%, respectively. Also, the viability increase in assay [3] is -2.04%. Further, the viability in assay [4] is 79.9%. In addition, the inhibition in assay [5] is -0.17%. Further, the RAM network inhibition in assay [6] is 0.15%.
Consider `CC(=O)c1c(C(C)=O)c(C)n(-c2nc(-c3ccccc3)c(C)s2)c1C`, for which the growth inhibition in assay [1] was 0.235%; in assay [2], -11%. Further, in assay [3], the viability increase was -2.37%. Also, the viability in assay [4] was 91.4%. The inhibition in assay [5] was 1.21%. For the same compound, the RAM network inhibition in assay [6] was 4.01%.
For the compound `COC(=O)C1=C(C)N(c2ccc(F)cc2)C(=O)C1`, the growth inhibition was -6.78% in assay [1] and -12.3% in assay [2]. Also, the viability increase in assay [3] is -2.11%. Moreover, the viability in assay [4] is 93.6%. The inhibition in assay [5] is 1.19%. Moreover, in assay [6], the RAM network inhibition is -0.26%.
Turning to `COc1cc(C(=O)N2CCN(c3cccc(C)c3C)CC2)cc(OC)c1OC`, the values for the growth inhibition in assay [1] and in assay [2] were 0.72% and 9.77%, respectively. Also, in assay [3], the viability increase is -5.32%. The viability in assay [4] is 20.1% (active). For the same compound, in assay [5], the inhibition is -0.125%. For the same compound, the RAM network inhibition in assay [6] was 10.1%.
For `CCC(C)(C(=O)NC1CCCC1)N(C(=O)CNC(C)=O)c1ccccc1` (centres undefined), the growth inhibition in assay [1] was -11.6%; in assay [2], -1.64%. Further, the viability increase in assay [3] was -1.96%. Moreover, in assay [4], the viability is 98.3%. The inhibition in assay [5] was 3.23%. Moreover, in assay [6], the RAM network inhibition was 3.45%.
As for `CCN(Cc1ccccc1)S(=O)(=O)c1ccc(C(=O)Nc2nnc(C3CC3)o2)cc1`, the growth inhibition in assay [1] was -5.06%; in assay [2] it was -18.6%. In addition, the viability increase in assay [3] was -4.27%. Further, the viability in assay [4] is 22.8% (active). Further, in assay [5], the inhibition is 2.35%. In assay [6], the RAM network inhibition is 5.05%.
Consider `O=C(CCn1nnc2ccccc21)N1CCC(O)(c2cccc(F)c2)CC1`, for which the growth inhibition in assay [1] is -3.14%; in assay [2] it was -7.45%. Moreover, the viability increase in assay [3] is -2.75%. In assay [4], the viability was 101%. In addition, the inhibition in assay [5] was 2.4%. Further, in assay [6], the RAM network inhibition is 1.86%.
Consider `O=C(COc1ccccc1)NCCSc1ccccc1`, for which the growth inhibition is -10.4% in assay [1] and -5.4% in assay [2]. In addition, in assay [3], the viability increase is -2.23%. Also, the viability in assay [4] is 97.5%. In assay [5], the inhibition is 1.55%. Besides, the RAM network inhibition in assay [6] was 0.83%.
As for `CCS(=O)(=O)C(=C(Nc1ccc(OC)cc1)Nc1ccc(OC)cc1)S(=O)(=O)CC`, the growth inhibition in assay [1] was -3.28%; in assay [2], 4.84%. In addition, the viability increase in assay [3] is -0.19%. The viability in assay [4] is 95.3%. For the same compound, the inhibition in assay [5] was 0.04%. Further, the RAM network inhibition in assay [6] is 7.21%.
With `Cc1cc(C(=O)NC(C)c2ccncc2)no1` (centres undefined), the growth inhibition in assay [1] is -12.9%; in assay [2] it was 8.19%. Also, in assay [3], the viability increase is -2.15%. For the same compound, in assay [4], the viability was 90.3%. Further, in assay [5], the inhibition was 1.55%. For the same compound, the RAM network inhibition in assay [6] was 0.72%.
Take `Cc1oc(-c2ccc(Cl)cc2)nc1CN1CCC(C(=O)N2CCc3ccccc3C2)CC1`: the growth inhibition in assay [1] is -4.91%; in assay [2], -16.6%. For the same compound, the viability increase in assay [3] is -8.22%. The viability in assay [4] was 11.8% (active). Also, in assay [5], the inhibition is 0.05%. Besides, the RAM network inhibition in assay [6] is 8.38%.

Usually viability stands for a read-out of living cells in per cent, often relative to untreated cells. A word on the inhibition: it is the drop in the measured response relative to a control, in per cent.
